Experimental data published in ChEMBL document CHEMBL1140145, “Identification of non-nucleoside DNA synthesis inhibitors of vaccinia virus by high-throughput screening” (J Med Chem, 2008).
pEC50, pIC50: −log10 of the molar value.

Key:
[1] = Cytotoxicity against african green monkey BSC1 cells after 20 hrs WST-1 based assay; type: cell-based, BSC-1; conditions: chlorocebus aethiops, read-out: TC50
Procedure, shortened: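 Uninfected BS-C-1 cells in phenol red-free medium, seeded 5000 (20 h), 1000 (3-day) or 200 (5-day) cells/well, exposed next day to compound in two-fold serial dilutions (top 200 µM; 1% DMSO final) at 37°C. WST-1 added 30 min, A450 read. Triplicates; percent cytotoxicity vs DMSO fitted four-parameter sigmoidal for TC50.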

Vaccinia virus [2] = assay: Inhibition of Vaccinia virus DNA synthesis in by rapid plate assay; type: functional, organism-based; conditions: Orthopoxvirus vaccinia
Vaccinia virus [3] = assay: Antiviral activity against Vaccinia virus WR in BSC1 cells assessed as reduction in plaque formation after 20 hrs; type: functional, organism-based; conditions: Orthopoxvirus vaccinia, BSC-1, 20 h

SMILES	CC50 at 20 h [1]	pIC50 (Vaccinia virus [2])	pEC50 (Vaccinia virus [3])
COC(=O)C(C(=O)OC)C(Nc1ccccc1)c1ccccc1 (stereo unspecified)	> 200 µM	3.20	
CCOC(=O)c1cc(-c2ccccc2)n(-c2ccc(C(=O)O)cc2)c1C	> 200 µM	3.92	4.00
c1ccc2nc3c(nc2c1)c1ccccc1n3CCN1CCOCC1	72 µM	4.55	4.52
O=C1N=C(Nc2cccc(C(=O)O)c2)S/C1=C\c1ccc(-c2ccc(C(=O)O)cc2)o1	> 200 µM	4.52	
COc1ccc2cc3cc(C(=O)NCCN(C)C)oc3nc2c1	> 200 µM		4.12
CCN1/C(=C/c2ccc3ccccc3[n+]2CC)Sc2cc(NC(C)=O)ccc21	> 200 µM	4.82	3.70
O=C1/C(=C/c2ccc(Br)o2)CC/C1=C\c1ccc(Br)o1	> 200 µM	4.02	
CC1CCN(CCCNC(=O)c2cc3c(=O)n(C)c4ccccc4c3s2)CC1	75 µM	4.72	
CN(C)CCCNc1c2c(nc3ccccc13)CCC2	172 µM	4.49	4.30
CN(c1ccccc1C(=O)O)S(=O)(=O)c1ccc2c3c(cccc13)C(=O)N2	> 200 µM	4.12	
O=C(O)C1Nc2ccccc2C2C=CCC12 (stereo unspecified)	> 200 µM	< 3.40	
CN(C)CCOC(=O)c1ccc2[nH]c3c(c2c1)CSCC3 [TIPINDOLE]	> 200 µM	3.94	4.00
O=C(O)c1cc(Cc2ccc(O)c(C(=O)O)c2)ccc1O	> 200 µM	4.29	
c1ccc(CNc2ccc3c(ccc4c5ccccc5[nH]c34)n2)cc1	26 µM	3.94	5.00
CCN1CCN(CCCNC(=O)c2ccc3c(c2)NC(=O)/C(=C\C(=O)c2ccc(OC)cc2)N3)CC1	> 200 µM	4.44	
Cc1ccc(C)n1-c1cccc(C(=O)O)c1	> 200 µM	4.00	

SMILES	CC50 at 20 h [1]	pIC50 (Vaccinia virus [2])	pEC50 (Vaccinia virus [3])
O=C(O)c1cc(-c2cccs2)nc2ccc(Br)cc12	> 200 µM	4.20	4.00
COc1ccc2c(C)nc(N/C(N)=N/C(C)=O)nc2c1	90 µM	4.80	4.40
C[n+]1ccc(/C=C/c2ccc3c(c2)OCO3)c2ccccc21	> 200 µM	4.62	4.12
COc1ccc2c(C)nc(NC(=N)/N=C(\C)c3ccccc3C(=O)O)nc2c1	164 µM	4.89	4.30
CC1=NN(c2ccccc2)C(=O)/C1=C\c1cn(CC(O)CN2CCCCC2)c2ccccc12 (stereo unspecified)	79 µM	4.62	4.60
CN(C)CC(O)Cn1c2ccc(Cl)cc2c2cc(Cl)ccc21 (stereo unspecified)	17 µM	4.92	5.00
O=C(/C=C/c1ccco1)/C=C/c1ccco1	> 200 µM	4.60	4.12
Oc1ccc(C2(c3ccc(O)cc3)CCCC2)cc1	35 µM	4.15	4.12
COc1ccc(Nc2cc(C(F)(F)F)ccc2Cl)c(C(=O)O)c1	> 200 µM	4.54	4.00
CN(C)/C=C/C=C1C(=O)CCCC1=O	> 200 µM	4.07	
S=c1nc(-c2ccco2)c2c(=S)[nH]c(=S)[nH]c2[nH]1	> 200 µM	3.85	
Cc1c(C)n(CCN(C)C)c2ccc(C(=O)OCCN(C)C)cc12 [AMINDOCATE]	> 200 µM	4.59	4.12
C=C1C(C(=O)NCc2ccco2)C1C(=O)NCc1ccco1 (stereo unspecified)	> 200 µM	3.57	
CN(C)CCNC(=O)c1cc2c(s1)-c1ccc(Cl)cc1SC2	3.9 µM	4.43	5.30
O=C(O)c1ccc2c(c1)NC(=O)C(CSCc1ccccc1Cl)N2 (stereo unspecified)	> 200 µM	3.35	
Nc1[nH]c(=S)sc1C(=O)Nc1nccs1	> 200 µM	4.39	
